A short description of experiment [1]: Antiischemic activity in forebrain neurons assessed as necrotic and delayed apoptotic neuronal population at 100 uM after 20 mins. Type of experiment: functional, Homo sapiens, Neuron. A digest of the protocol: (§1)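 Isolated forebrain neurons at 1×10^6 cells/100 µl pretreated with compound (100 µM) 20 min at 37 °C, then exposed to equal volume of H2O2 (300 µM) 1 h at 37 °C; untreated cells held 1 h 20 min. Cells washed twice in cold PBS, stained FITC-Annexin V/propidium iodide 15 min at room temperature in dark. 10,000 cells read by flow cytometry (ex 488 nm; em 530, 670 nm); quadrant percentages.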

Experiment [2] in a line: Antiischemic activity in forebrain neurons assessed as apoptotic neuronal population at 100 uM after 20 mins. Type of experiment: functional, Homo sapiens, Neuron. A digest of the protocol: as §1
Experiment [3] is described as follows: Antiischemic activity in forebrain neurons assessed as viable cells at 100 uM after 20 mins. Format: functional. To be noted: Homo sapiens, Neuron, read-out: Activity. The method, boiled down:
as §1

The nature of experiment [4]: Antiischemic activity in forebrain neurons assessed as necrotic neuronal population at 100 uM after 20 mins. Format: functional, Homo sapiens, Neuron. The method, boiled down:
as §1

Activity and viability data for 16 molecules are collected here from ChEMBL document CHEMBL1139068, “Amino acid-based enantiomerically pure 3-substituted 1,4-benzodiazepin-2-ones: a new class of anti-ischemic agents” (2007).

The structures appear in SMILES notation.

Take `C[C@@H]1NCc2ccccc2NC1=O`: the Activity was determined as 4.8% in experiment [1], 29.47% in experiment [2] and 5.35% in experiment [4]. The viability at 100 µM in experiment [3] was determined as 60.4%.

For `C[C@H]1NCc2ccccc2NC1=O`, the figures for the Activity in experiment [1], in experiment [2] and in experiment [4] were 3.2%, 26.85% and 0.98%, respectively. In experiment [3], the viability at 100 µM turned out to be 69%.

Regarding `O=C1Nc2ccccc2CN[C@@H]1Cc1c[nH]c2ccccc12`, the figures for the Activity in experiment [1], in experiment [2] and in experiment [4] were 3.47%, 21.06% and 0.5%, respectively. The viability at 100 µM in experiment [3] stood at 75%.

Take `NC(=O)CC[C@@H]1NCc2ccccc2NC1=O`: the results for the Activity in experiment [1], in experiment [2] and in experiment [4] were 3.12%, 24.93% and 4.75%, respectively. For the same molecule, in experiment [3], the viability at 100 µM stood at 67.2%.

For the molecule `O=C1Nc2ccccc2CN[C@H]1Cc1ccc(OCc2ccccc2)cc1`, the Activity in experiment [1] worked out at 4.83%; in experiment [2], 23.63%; in experiment [4] it was 4.99%. For the same molecule, the viability at 100 µM in experiment [3] was determined as 66.5%.

In the case of `O=C1Nc2ccccc2CN2C(=O)CC[C@@H]12`, the Activity was 3.75% in experiment [1], 24.62% in experiment [2] and 5.56% in experiment [4]. Also, the viability at 100 µM in experiment [3] was determined as 66.1%.

Take `O=C1Nc2ccccc2CN2C[C@@H](O)C[C@@H]12`: the figures for the Activity in experiment [1], in experiment [2] and in experiment [4] were 3.08%, 3.79% and 5.68%, respectively. The viability at 100 µM in experiment [3] stood at 87.5%.

Regarding `O=C1Nc2ccccc2CN2CCC[C@H]12`, the Activity in experiment [1] is reported as 3.1%; in experiment [2] it was 11.72%; in experiment [4], 0.64%. Further, the viability at 100 µM in experiment [3] was 84.5%.

For `O=C1Nc2ccccc2CN[C@H]1Cc1ccccc1`, the Activity in experiment [1] is recorded as 1.21%; in experiment [2], 25.58%; in experiment [4] it was 2.07%. Further, in experiment [3], the viability at 100 µM was 70.1%.

For the molecule `O=C1Nc2ccccc2CN2CCC[C@@H]12`, the figures for the Activity in experiment [1], in experiment [2] and in experiment [4] were 5.04%, 23.27% and 5.51%, respectively. Further, the viability at 100 µM in experiment [3] came out at 66.2%.

As to `CSCC[C@H]1NCc2ccccc2NC1=O`, the Activity in experiment [1] stood at 3.98%; in experiment [2], 16.96%; in experiment [4], 0.52%. The viability at 100 µM in experiment [3] was 77.8%.

On to `O=C1Nc2ccccc2CN[C@H]1CSCc1ccccc1`, for which the figures for the Activity in experiment [1], in experiment [2] and in experiment [4] were 4.58%, 26.01% and 5.05%, respectively. Also, the viability at 100 µM in experiment [3] was 64.4%.

Consider `COC(=O)C[C@@H]1NCc2ccccc2NC1=O`, for which the Activity in experiment [1] is 4.28%; in experiment [2], 25.75%; in experiment [4], 4.73%. Besides, the viability at 100 µM in experiment [3] amounted to 65.2%.

Turning to `CSCC[C@@H]1NCc2ccccc2NC1=O`, the Activity in experiment [1] came out at 3.5%; in experiment [2], 9.08%; in experiment [4], 4.73%. Further, the viability at 100 µM in experiment [3] worked out at 82.7%.

Regarding `O=C1Nc2ccccc2CN[C@H]1Cc1c[nH]c2ccccc12`, the Activity in experiment [1] turned out to be 3.55%; in experiment [2], 30.86%; in experiment [4], 4.33%. In experiment [3], the viability at 100 µM stood at 61.3%.

Turning to `O=C1Nc2ccccc2CN[C@@H]1Cc1ccccc1`, the Activity in experiment [1] is given as 0.68%; in experiment [2] it was 17.26%; in experiment [4], 0.68%. In addition, the viability at 100 µM in experiment [3] came out at 79%.
